Measurements from PMC6018888 (Drug Design, Development and Therapy, 2018).

How the values were obtained:
Assay type in all cases: in vivo, human
[1] = Verinurad urinary pharmacokinetics
serum urate (sUA) = experiment: Pharmacodynamics: serum urate; details: for mean reduction of serum urate after 24 hours: multiple verinurad 10 mg doses
Summary of the method: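 Healthy males (screening sUA >4.5 mg/dL) took oral modified-release 2.5 mg tablets or placebo (6:2 per panel) once daily for 7 days (days 6–12), after a moderate-fat breakfast. Japanese panels received 2.5–15 mg and non-Asian subjects 10 mg. Serum sampled predose days 1, 6 and 8–12, then to 72 h (day 12). Maximum percent change from baseline and its timing were read directly from concentration–time data.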

[2] = test system: urinary excretion of uric acid; experiment: Pharmacodynamics: urinary uric acid excretion; details: for CLUR0–24 / FEUA0–24: mean (95% CI); for percent change from baseline in AeUR over 0–6 hours: non-Asian subjects
Summary of the method: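 Total-catch urine was collected at 6- or 12-h intervals from predose to 72 h after dosing on days 1 (fasted ≥10 h, no food 4 h postdose) and 12, and to 24 h on day 6 (fed). Urine uric acid, urine creatinine and serum creatinine were measured. CLUR0–24 = urinary uric acid amount ÷ urate AUC0–24. FEUA0–24 = CLUR0–24 ÷ creatinine clearance × 100.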

[3] = Japanese subjects, 15 mg single dose, fed, day 6, geometric mean (95% CI)
[4] = Japanese subjects, 2.5 mg multiple once-daily doses, fed
[5] = Japanese subjects, 5 mg multiple once-daily doses, fed
[6] = Japanese subjects, 10 mg multiple once-daily doses, fed
[7] = Japanese subjects, 15 mg multiple once-daily doses, fed
[8] = non-Asian subjects, 10 mg multiple once-daily dosing, fed
[9] = Japanese subjects, 2.5 mg multiple dose, fed
[10] = Japanese subjects, 2.5 mg single dose, fasted
[11] = Japanese subjects, 2.5 mg single dose, fed
[12] = Japanese subjects, 5 mg multiple dose, fed
[13] = Japanese subjects, 5 mg single dose, fasted
[14] = Japanese subjects, 5 mg single dose, fed
[15] = Japanese subjects, 10 mg multiple dose, fed
[16] = Japanese subjects, 10 mg single dose, fasted
[17] = Japanese subjects, 10 mg single dose, fed
[18] = Japanese subjects, 15 mg multiple dose, fed
[19] = Japanese subjects, 15 mg single dose, fasted
[20] = Japanese subjects, 15 mg single dose, fed
[21] = Non-Asian subjects, 10 mg multiple dose, fed
[22] = Non-Asian subjects, 10 mg single dose, fasted
[23] = Non-Asian subjects, 10 mg single dose, fed

CC(C)(Sc1ccncc1-c1ccc(C#N)c2ccccc12)C(=O)O [verinurad]
fe0–24 ([1]; Japanese subjects, 15 mg single dose, fasted, day 1, geometric mean (95% CI)): 0.788 (0.424–1.45) %
CLR0–24 [1, 3]: 12.0 (6.06–23.7) mL/min
fe0–24 [1, 3]: 1.14 (0.907–1.45) %
renal clearance GMR, Japanese vs non-Asian ([1]; multiple dosing, 90% CI 79.7–126): 100%
fraction of drug excreted in urine GMR, Japanese vs non-Asian ([1]; multiple dosing, 90% CI 98.7–153): 123%
renal clearance GMR, Japanese vs non-Asian ([1]; single dose, fasted, 90% CI 53.7–91.4): 70.0%
fraction of drug excreted in urine GMR, Japanese vs non-Asian ([1]; single dose, fasted, 90% CI 70.9–124): 93.7%
renal clearance GMR, Japanese vs non-Asian ([1]; single dose, fed, 90% CI 65.0–101): 80.9%
fraction of drug excreted in urine GMR, Japanese vs non-Asian ([1]; single dose, fed, 90% CI 107–191): 143%
time of maximum reduction in sUA (serum urate (sUA); Japanese and non-Asian subjects, multiple once-daily doses, fed): ≤ 12 hours postdose
sUA least square mean maximum percent change from baseline at 12 hours (serum urate (sUA); [4]): −31%
sUA percent change from baseline at 24 hours (serum urate (sUA); [4]): −16%
sUA least square mean maximum percent change from baseline at 12 hours (serum urate (sUA); [5]): −50%
sUA percent change from baseline at 24 hours (serum urate (sUA); [5]): −31%
sUA least square mean maximum percent change from baseline at 12 hours (serum urate (sUA); [6]): −62%
sUA percent change from baseline at 24 hours (serum urate (sUA); [6]): −46%
sUA concentration at maximum reduction (serum urate (sUA); [7]): < 2 mg/dL
sUA least square mean maximum percent change from baseline at 12 hours (serum urate (sUA); [7]): −74%
sUA percent change from baseline at 24 hours (serum urate (sUA); [7]): −55%
mean reduction of serum urate after 24 hours (serum urate (sUA); Japanese subjects): 46%
sUA maximum percent change from baseline (serum urate (sUA); [8]): −58%
sUA percent change from baseline at 24 hours postdose (serum urate (sUA); [8]): −44%
mean reduction of serum urate after 24 hours (serum urate (sUA); non-Asian subjects): 44%
CLUR0–24 [2, 9]: 12.2 (10.3–14.2) mL/min
FEUA0–24 [2, 9]: 7.57 (6.74–8.41) %
CLUR0–24 [2, 10]: 7.82 (6.90–8.74) mL/min
FEUA0–24 [2, 10]: 7.72 (6.01–9.43) %
CLUR0–24 [2, 11]: 11.4 (9.74–13.0) mL/min
FEUA0–24 [2, 11]: 7.75 (6.80–8.70) %
percent change from baseline in AeUR, 0–6 hour interval ([2]; Japanese subjects, 2.5 mg, day 1 (fasted)): 18%
percent change from baseline in AeUR, 0–6 hour interval ([2]; Japanese subjects, 2.5 mg, day 6 (fed)): 62%
percent change from baseline in AeUR, 0–6 hour interval ([2]; Japanese subjects, 2.5 mg, day 12 (steady-state, fed)): −17%
CLUR0–24 [2, 12]: 13.7 (9.35–18.1) mL/min
FEUA0–24 [2, 12]: 14.5 (9.93–19.1) %
CLUR0–24 [2, 13]: 10.9 (8.88–12.9) mL/min
FEUA0–24 [2, 13]: 9.05 (7.20–10.9) %
CLUR0–24 [2, 14]: 16.0 (11.7–20.3) mL/min
FEUA0–24 [2, 14]: 11.2 (7.42–14.9) %
percent change from baseline in AeUR, 0–6 hour interval ([2]; Japanese subjects, 5 mg, day 1 (fasted)): 59%
percent change from baseline in AeUR, 0–6 hour interval ([2]; Japanese subjects, 5 mg, day 6 (fed)): 114%
percent change from baseline in AeUR, 0–6 hour interval ([2]; Japanese subjects, 5 mg, day 12 (steady-state, fed)): −35%
CLUR0–24 [2, 15]: 19.7 (16.7–22.7) mL/min
FEUA0–24 [2, 15]: 13.7 (10.8–16.6) %
CLUR0–24 [2, 16]: 14.3 (10.7–17.9) mL/min
FEUA0–24 [2, 16]: 10.8 (7.87–13.6) %
CLUR0–24 [2, 17]: 16.0 (9.88–22.1) mL/min
FEUA0–24 [2, 17]: 20.5 (11.3–29.6) %
percent change from baseline in AeUR, 0–6 hour interval ([2]; Japanese subjects, 10 mg, day 1 (fasted)): 114%
percent change from baseline in AeUR, 0–6 hour interval ([2]; Japanese subjects, 10 mg, day 6 (fed)): 131%
percent change from baseline in AeUR, 0–6 hour interval ([2]; Japanese subjects, 10 mg, day 12 (steady-state, fed)): −33%
CLUR0–24 [2, 18]: 23.9 (14.9–32.9) mL/min
FEUA0–24 [2, 18]: 16.0 (10.7–21.2) %
CLUR0–24 [2, 19]: 15.0 (6.40–23.6) mL/min
FEUA0–24 [2, 19]: 14.5 (7.08–22.0) %
CLUR0–24 [2, 20]: 12.1 (4.04–20.2) mL/min
FEUA0–24 [2, 20]: 9.61 (2.96–16.3) %
percent change from baseline in AeUR, 0–6 hour interval ([2]; Japanese subjects, 15 mg, day 1 (fasted)): 77%
percent change from baseline in AeUR, 0–6 hour interval ([2]; Japanese subjects, 15 mg, day 6 (fed)): 49%
percent change from baseline in AeUR, 0–6 hour interval ([2]; Japanese subjects, 15 mg, day 12 (steady-state, fed)): 6%
CLUR0–24 [2, 21]: 20.6 (13.7–27.4) mL/min
FEUA0–24 [2, 21]: 13.2 (8.45–17.9) %
CLUR0–24 [2, 22]: 15.3 (7.35–23.3) mL/min
FEUA0–24 [2, 22]: 10.4 (4.84–16.0) %
CLUR0–24 [2, 23]: 18.6 (8.95–28.2) mL/min
FEUA0–24 [2, 23]: 11.7 (6.44–17.0) %
percent change from baseline in AeUR over 0–6 hours ([2]; 10 mg, day 1): 70%
percent change from baseline in AeUR over 0–6 hours ([2]; 10 mg, day 6): 141%
percent change from baseline in AeUR over 0–6 hours ([2]; 10 mg, day 12): -41%
